According to article PMC12552610 (Nature Communications, 2025):

Biological target: Aβ (AD brain homogenates) (Homo sapiens, UniProt P05067)
Assay: Competition of PiB against [3H]ACI-Aβ ref on AD brain homogenates
Format: binding
In short: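 Insoluble AD brain fraction prepared by high-salt, Triton X-100 and sucrose ultracentrifugation steps. Competitor serially diluted from 2000 nM to 0.14 nM against tritiated Aβ reference ligand at 15 nM. Run in 50 mM Tris pH 7.5, 0.9% NaCl, 0.1% BSA for 2 h at RT, in duplicate. Samples vacuum-filtered on GF/C, washed five times with ice-cold Tris, then scintillation-counted.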

Chain of Aβ (AD brain homogenates) (P05067 672-713): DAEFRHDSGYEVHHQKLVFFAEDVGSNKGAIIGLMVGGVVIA

Structure (SMILES): CNc1ccc(-c2nc3ccc(O)cc3s2)cc1 [Pittsburg compound B, 2-(4-(Methylamino)phenyl)benzo[d]thiazol-6-ol]
- displacement of Aβ ref cmpd: can be displaced by it
